Experimental data from ChEMBL document CHEMBL3804764, “Synthesis and biological characterization of 3-(imidazol-1-ylmethyl)piperidine sulfonamides as aromatase inhibitors” (Bioorg Med Chem Lett, 2016).

Molecular target: T1, Aromatase (Homo sapiens, UniProt P11511)
T1 sequence (P11511 whole entry): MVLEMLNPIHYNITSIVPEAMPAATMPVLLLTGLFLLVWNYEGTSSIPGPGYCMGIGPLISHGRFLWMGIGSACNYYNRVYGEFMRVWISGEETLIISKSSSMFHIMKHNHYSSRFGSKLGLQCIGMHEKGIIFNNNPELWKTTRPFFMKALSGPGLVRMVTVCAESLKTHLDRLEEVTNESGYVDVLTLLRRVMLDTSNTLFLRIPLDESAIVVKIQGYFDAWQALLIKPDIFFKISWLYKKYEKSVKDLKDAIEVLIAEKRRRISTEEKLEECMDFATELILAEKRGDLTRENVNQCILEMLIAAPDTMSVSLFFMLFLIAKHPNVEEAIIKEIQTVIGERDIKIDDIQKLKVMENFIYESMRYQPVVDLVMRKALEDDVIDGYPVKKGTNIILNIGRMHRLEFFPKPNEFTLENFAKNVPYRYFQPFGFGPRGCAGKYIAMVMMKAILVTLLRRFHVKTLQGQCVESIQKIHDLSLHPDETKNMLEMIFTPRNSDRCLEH
Assay: Inhibition of recombinant human aromatase using 7-methoxy-4-trifluoromethyl coumarin as substrate measured at […] conditions by fluorescence analysis
Summary of the method: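 Semiautomated high-throughput fluorometric screen with recombinant human aromatase and 7-methoxy-4-trifluoromethyl coumarin (MFC) substrate. Inhibition read as reduced fluorescence from MFC conversion. Blank values subtracted from sample wells to give net signal. Activity normalized to no-inhibitor wells. Duplicate assays. Racemic compounds tested.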

Row | Compound | IC50
1 | COc1ccc(S(=O)(=O)N2CCCC(Cn3ccnc3)C2)c(C)c1C (configuration not stated) | 59 nM
2 | CS(=O)(=O)c1ccc(S(=O)(=O)N2CCCC(Cn3ccnc3)C2)cc1 (configuration not stated) | 48 nM
3 | COc1ccc(S(=O)(=O)N2CCCC(Cn3ccnc3)C2)cc1OC (configuration not stated) | 42 nM
4 | O=S(=O)(c1ccc(OC2CCCC2)c(F)c1)N1CCCC(Cn2ccnc2)C1 (configuration not stated) | 22 nM
5 | COc1ccc(S(=O)(=O)N2CCCC(Cn3ccnc3)C2)cc1F (configuration not stated) | 14 nM
6 | COc1ccc(S(=O)(=O)N2CCCC(Cn3ccnc3)C2)cc1C(C)(C)C (configuration not stated) | 9 nM
7 | O=[N+]([O-])c1ccc(S(=O)(=O)N2CCCC(Cn3ccnc3)C2)cc1C(F)(F)F (configuration not stated) | 16 nM
8 | O=C(O)c1cc(S(=O)(=O)N2CCCC(Cn3ccnc3)C2)ccc1O (configuration not stated) | 339 nM
9 | COc1c(C)cc(S(=O)(=O)N2CCCC(Cn3ccnc3)C2)cc1C (configuration not stated) | 21 nM
10 | O=S(=O)(c1ccc(OC2CCCC2)cc1)N1CCCC(Cn2ccnc2)C1 (configuration not stated) | 14 nM
11 | O=S(=O)(c1ccc2nsnc2c1)N1CCCC(Cn2ccnc2)C1 (configuration not stated) | 7 nM
12 | O=S(=O)(c1ccc2c(c1)OCCO2)N1CCCC(Cn2ccnc2)C1 (configuration not stated) | 13 nM
13 | Cc1cc(S(=O)(=O)N2CCCC(Cn3ccnc3)C2)ccc1F (configuration not stated) | 24 nM
14 | COc1ccc(S(=O)(=O)N2CCCC(Cn3ccnc3)C2)cc1Br (configuration not stated) | 6 nM
15 | O=S(=O)(c1ccc(F)cc1)N1CCCC(Cn2ccnc2)C1 (configuration not stated) | 51 nM
16 | COc1cc([N+](=O)[O-])ccc1S(=O)(=O)N1CCCC(Cn2ccnc2)C1 (configuration not stated) | 129 nM
17 | COc1ccc(S(=O)(=O)N2CCCC(Cn3ccnc3)C2)c(OC)c1 (configuration not stated) | 131 nM
18 | COc1c(C)cc(S(=O)(=O)N2CCCC(Cn3ccnc3)C2)c(C)c1C (configuration not stated) | 45 nM
19 | O=S(=O)(c1ccc(F)c(Cl)c1)N1CCCC(Cn2ccnc2)C1 (configuration not stated) | 14 nM
20 | O=[N+]([O-])c1cccc(Cl)c1Oc1cccc(S(=O)(=O)N2CCCC(Cn3ccnc3)C2)c1 (configuration not stated) | 9 nM
21 | COC(=O)c1ccccc1S(=O)(=O)N1CCCC(Cn2ccnc2)C1 (configuration not stated) | 53 nM
22 | O=S(=O)(c1cccc2nsnc12)N1CCCC(Cn2ccnc2)C1 (configuration not stated) | 54 nM
23 | O=S(=O)(c1ccc(F)c(F)c1F)N1CCCC(Cn2ccnc2)C1 (configuration not stated) | 46 nM
24 | N#Cc1ccc(S(=O)(=O)N2CCCC(Cn3ccnc3)C2)cc1 (configuration not stated) | 36 nM
25 | Cc1cc(F)ccc1S(=O)(=O)N1CCCC(Cn2ccnc2)C1 (configuration not stated) | 48 nM
26 | O=S(=O)(c1ccc(F)c(F)c1)N1CCCC(Cn2ccnc2)C1 (configuration not stated) | 43 nM
27 | N#Cc1ccc(S(=O)(=O)N2CCCC(Cn3ccnc3)C2)c(Cl)c1 (configuration not stated) | 79 nM
